Bioassay records deposited in PubChem BioAssay by several laboratories.
SENP6 block: SENP6 protease inhibitors, primary screen, biochemical, luminescence, uHTS | Sentrin-specific protease 6 (Homo sapiens), Q9GZR1 | 1.8% of 330,000 active | inhibition, % at 10 µM | AID 2599, 2010 | Recombinant SENP6 catalytic domain, aminoluciferin luminescence;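 active = inhibition above about 50% at the single tested dose, limit read from the data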;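 note: plate controls were DMSO wells with enzyme for no effect and DMSO wells lacking enzyme for full effect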
SENP7 inh: SENP7 protease inhibitors, primary screen, biochemical, luminescence, uHTS; inhibition, % at 5 µM; 1.5% of 330,000 active; recombinant SENP7, Z-RLRGG-aminoluciferin luminescence, 40 min; AID 434973, 2010;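 active = inhibition above about 50% at the single test dose, limit read from the data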;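 note: plate controls were DMSO with enzyme for no effect and no enzyme buffer wells for full effect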
Target sequence (Q9BQF6 706-1050 limits assumed): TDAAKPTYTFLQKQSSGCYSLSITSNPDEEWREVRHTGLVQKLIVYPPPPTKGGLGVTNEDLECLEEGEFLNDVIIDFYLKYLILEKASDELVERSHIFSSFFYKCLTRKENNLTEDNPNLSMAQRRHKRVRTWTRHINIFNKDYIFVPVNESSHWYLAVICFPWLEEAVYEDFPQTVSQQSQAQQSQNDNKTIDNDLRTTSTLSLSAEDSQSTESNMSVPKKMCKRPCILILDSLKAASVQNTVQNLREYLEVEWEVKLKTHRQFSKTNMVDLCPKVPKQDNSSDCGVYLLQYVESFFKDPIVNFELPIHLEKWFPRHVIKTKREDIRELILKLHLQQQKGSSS
Platelet DG rel: inhibitors of platelet dense granule secretion, primary screen, cell-based, MLPCN, human platelets | 0.22% of 300,000 active | inhibition, %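 (compounds screened at 7.5 µM in platelet-rich plasma)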 | human platelet-rich plasma, SFLLRN dense granule ATP release, luminescence;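 active = mean replicate score, as percent of positive control, at or above 50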
SENP1 inh: human SENP1 catalytic domain inhibitors, primary screen, biochemical, FRET, uHTS. Sentrin-specific protease 1 (Homo sapiens), Q9P0U3. recombinant SENP1 catalytic domain, CyPet-SUMO1-YPet FRET cleavage. inhibition, % at 10 µM. 0.21% of 360,000 active;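 active = inhibition at least 30% at 10 µM, raw YFP signal under a set limit, fluorescence ratio 0.5 to 1.5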;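 note: 0% = enzyme with DMSO and 100% = no enzyme wells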
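Test system: hSENP1 catalytic domain, recombinant; Amount: 20 pM final SENP1 enzyme; Medium: Tris pH 8 buffer plus EDTA, NaCl, BME, BSA, NP40, catalase; Schedule: 50 min enzyme reaction, room temperature, light-protected; Technique: FRET fluorescence in CFP and YFP emission channels; Controls: no-enzyme wells low, DMSO-plus-enzyme wells high control.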
SENP8 block-1: human SENP8 protease inhibitors, primary screen, biochemical, fluorescence, Nedd8 protein substrate, uHTS; 0.64% of 360,000 active; inhibition, % at 20 µM; recombinant SENP8; in the data active = inhibition mostly above about 40%, no sharp cut-off; inactive = mostly below about 27%
SENP8 block-2: SENP8 protease inhibitors, primary screen, biochemical, luminescence; Sentrin-specific protease 8 (Homo sapiens), Q96LD8; purified SENP8, Z-RLRGG-aminoluciferin cleavage; inhibition, % at 10 µM; 1.2% of 330,000 active; AID 2540, 2010; in the data active = inhibition above about 50%
SENP8 conf: SENP8 protease inhibitors, retest, confirmation, biochemical, luminescence, single concentration | shares compounds with SENP7 inh | Recombinant SENP8, Z-RLRGG-aminoluciferin luminescence, 60 min | inhibition, % at 12.5 µM | 40% of 6,200 active | AID 488912, 2010;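 active = mean inhibition across replicates above about 50%, limit read from the data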
SENP6 conf: SENP6 protease inhibitors, confirmation, biochemical, luminescence, single concentration; inhibition, % at 12.5 µM; 58% of 6,200 active; shares compounds with SENP7 inh; recombinant SENP6, Z-RLRGG-aminoluciferin luminescence
SENP7 conf: SENP7 protease inhibitors, retest, confirmation, biochemical, luminescence, single concentration. shares compounds with SENP7 inh. recombinant SENP7, Z-RLRGG-aminoluciferin luminescence, 40 min. inhibition, % at 12.5 µM. 69% of 6,200 active. AID 488917, 2010
Casp3 select: caspase-3 protease inhibitors, confirmation, selectivity assay for SENP inhibitor project, biochemical, single concentration; inhibition, % at 12.5 µM; AID 488918, 2010; 60% of 6,200 active; purified caspase-3, Z-DEVD-aminoluciferin luminescence, 60 min; shares compounds with SENP7 inh;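 active = mean inhibition above about 50%, limit read from the data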;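 note: plate controls were enzyme with DMSO for no effect and wells without caspase-3 for full effect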
Target sequence (P42574 28-227 limits assumed): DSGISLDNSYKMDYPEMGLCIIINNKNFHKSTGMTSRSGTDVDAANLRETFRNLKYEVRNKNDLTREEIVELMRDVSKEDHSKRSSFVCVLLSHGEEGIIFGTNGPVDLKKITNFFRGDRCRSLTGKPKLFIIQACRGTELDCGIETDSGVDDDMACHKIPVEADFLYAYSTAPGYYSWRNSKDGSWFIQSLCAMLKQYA
Luc interf: interferes with luciferase luminescence in SENP counter-screen; shares compounds with SENP7 inh; Pre-incubated SENP8/Z-RLRGG-aminoluciferin, luciferase luminescence interference; inhibition, % at 12.5 µM; 39% of 6,200 active; AID 488919;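 active = mean inhibition above about 50% when retested at one dose, limit read from the data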;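 note: plate controls were DMSO wells with completed reaction for no effect and substrate without enzyme for full effect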
Starred values were filed as active, the others as inactive; x = no result shown. Compounds with a hit are over-represented: about 2.6% of the library has one in this group of screens.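 Rule for the calls, unless noted: active = mean inhibition above about 50% in the one-dose retest (limit read from the data); inactive = the rest.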

SMILES	SENP6 block	SENP7 inh	Platelet DG rel	SENP1 inh	SENP8 block-1	SENP8 block-2	SENP8 conf	SENP6 conf	SENP7 conf	Casp3 select	Luc interf
CC(=O)Nc1ccc(Nc2ccc3nonc3c2[N+](=O)[O-])cc1	5	-12	1	4	31	-1	x	x	x	x	x
O=C(NCC(F)(F)F)c1cc2c(c(-c3cccc(-c4ccccc4F)c3)n1)[C@H](CCO)N(C(=O)CC1CC1)C2	x	x	x	1	16	x	x	x	x	x	x
CCN(C(=O)c1cc(S(=O)(=O)N2CCCCC2)c[nH]1)c1ccc(OC)cc1	-8	0	4	2	8	2	x	x	x	x	x
Cc1ccc(C)c(NC(=O)c2cc3ccccn3n2)c1	56*	33	5	3	4	27	35	36	74*	72*	60*
Cc1ccc(NC2Sc3ccccc3NC2=O)cc1 (stereo not given)	77*	30	-5	-3	9	53*	53*	41	68*	57*	55*
Cc1ccccc1-c1nnc(SCc2ccc(F)cc2)o1	-14	-9	-1	-1	0	-21	x	x	x	x	x
O=[N+]([O-])c1cccnc1NCCNc1ncc(C(F)(F)F)cc1Cl	67*	58*	-7	-14	26	36	60*	56*	83*	37	47
COc1cc(CCN(C(=O)c2cc3ccccc3[nH]2)C(C)c2nc3ccccc3[nH]2)cc(OC)c1 (stereo not given)	x	x	x	-2	-6	x	x	x	x	x	x
COc1ccccc1CNC(=O)c1cccc(NC(=O)c2ccccc2)c1	93*	4	6	1	17	-2	-6	-11	3	1	2
c1ccc(C2=NNC(c3ccccn3)=NN2)nc1	78*	30	34	-30	25	74*	3	89*	100*	96*	75*
COc1ccc2nc(NC(=O)c3ccccc3[N+](=O)[O-])sc2c1	12	-1	3	0	15	1	x	x	x	x	x
c1cc2c3c(cccc3c1)C(N1CCCCC1)=N2	69*	13	-6	-16	-240	36	-9	-5	-9	3	3
COC(=O)c1ccc(COc2ccc(/C=N/Nc3cccc(C(=O)O)c3)cc2)cc1	35	2	2	-2	-3	7	x	x	x	x	x
O=C1N/C(=C\c2nc3ccccc3s2)c2ccccc21	92*	98*	1	x	x	84*	33	42	34	37	6
Nc1ccc(N2CCN(c3ccc(F)cc3)CC2)cc1	-22	0	-2	3	18	-3	x	x	x	x	x
COc1ccc(C(=O)O)cc1S(=O)(=O)Nc1ccc(Oc2ccccc2)cc1	-4	-8	x	1	-12	-10	x	x	x	x	x
O=C1CCCc2nc(N3CCc4ccccc43)ncc21	91*	89*	-13	-8	-237	78*	12	24	35	26	30
COc1ccc(/C=N/N=C2/NC(=O)CC(C(=O)O)S2)cc1 (stereo not given)	15	5	-4	3	18	1	x	x	x	x	x
COc1cc(/C=C2\SC(=S)N(NC(=O)c3ccccc3O)C2=O)ccc1O	6	-1	8	59*	18	10	x	x	x	x	x
CCCCCc1ccc(-c2ccc(/C=C/C(=O)O)cc2)nc1	76*	7	16	-1	-33	45	76*	68*	88*	28	28
CC(C)(C)C(=O)CSc1ncnc2c1cnn2-c1ccccc1	-42	16	-13	-1	-36	-16	x	x	x	x	x
CCc1ccc(NC(=O)Nc2cccs2)cc1	78*	47	23	8	9	57*	2	56*	89*	53*	8
O=C(O)/C=C/C(=O)Nc1ccc(C(=O)c2ccccc2)cc1	-9	0	2	1	13	-6	x	x	x	x	x
Fc1ccccc1Nc1nc2ccccc2o1	99*	97*	58*	1	20	94*	97*	98*	102*	97*	96*
O=C(NCC1CC1)c1csc(COCCO)n1	x	x	x	1	12	x	x	x	x	x	x
SMILES	SENP6 block	SENP7 inh	Platelet DG rel	SENP1 inh	SENP8 block-1	SENP8 block-2	SENP8 conf	SENP6 conf	SENP7 conf	Casp3 select	Luc interf
c1ccc(-c2ncc(-c3ccn[nH]3)s2)cc1	91*	91*	13	-2	-387	83*	84*	85*	98*	87*	59*
CCc1ccc(NC(=O)c2cnn(-c3ccccc3)c2C)cc1	59*	76*	-12	0	22	41	2	45	50*	69*	8
Cc1ccc(NC(=O)c2sccc2C)nc1	99*	99*	52*	0	7	92*	94*	95*	102*	98*	92*
CN1OC[C@@H]2CN(Cc3ccc(Cl)cc3)[C@H](c3ccc(N4CCCCC4)cc3)C[C@@H]21	x	x	x	0	10	x	x	x	x	x	x
Cc1cc(C)cc(Cn2cc(CN3CC(N4CCN(CCN(C)C)CC4)CS3(=O)=O)nn2)c1 (stereo not given)	x	x	x	-8	16	x	x	x	x	x	x
CC(=O)N1CCC(O)(c2ccc3c(c2)OCO3)CC1	7	0	9	1	9	0	x	x	x	x	x
COc1cc(NC(=O)c2ccc(N3CCCC3=O)cc2)cc(OC)c1	70*	72*	x	2	25	60*	46	61*	73*	84*	56*
COc1cccc(C(=O)Nc2ccc3ccccc3c2)c1	89*	91*	18	-1	10	86*	-22	86*	99*	73*	84*
